Consider 2 molecules from paper PMC7591087 (Drug Design, Development and Therapy, 2020).

Data set [1] in a line: Steady-state pharmacokinetics. Format: in vivo. Conditions: human, plasma, oral. The method, boiled down: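 Crossover design in healthy males: 5 mg, 30 mg, or both test compounds orally once daily for 7 days, fasted, with 7-day washouts. A validated LC-MS/MS assay measured parent drugs and metabolites, and steady-state Tmax was taken directly from observed data. Analysis covered 34 completers.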

Data set [2] is described as follows: Safety and tolerability assessment. Format: in vivo, human. The method, boiled down:
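Healthy males in a randomized, open-label, six-sequence, three-period crossover took one test compound at 5 mg, another at 30 mg, or both together, orally once daily for 7 days with 150 mL water while fasted, with 7-day washouts. Investigators monitored vital signs, physical exam, clinical labs, 12-lead ECG and adverse events, coding events with MedDRA 19.0. Analysis covered 35 subjects dosed at least once.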

The conditions of data set [3]: repeated once-daily administrations in healthy subjects, NCT00961025; cited from earlier work.
In another data set the test system is CYP enzymes. The note with it: in vitro studies; cited from earlier work.
For data set [4] the following is noted: once-daily oral administration; cited from earlier work.
The subject of the next data set is CYP enzyme. The note with it: in vivo; cited from earlier work.
The mark [5] stands for this setting: number of subjects who reported ADRs (the number of ADRs), N=35.

Structures are written as SMILES. Like-named read-outs stand apart in the source and are kept apart here.

For the molecule `CC(C)(C)OC[C@@H]1C(=O)NCCN1C(=O)C[C@H](N)Cc1cc(F)c(F)cc1F` [Evogliptin], in data set [1] (5 mg), the Tmax (commonly the time from dosing to the highest level) came to 4.5 h. Moreover, in data set [2] (setting [5]), the “ADR: Diarrhoea” value is recorded as 1 (1), the “ADR: Dyspepsia” value is 1 (1), the “ADR: Headache” value is listed as 1 (1) and the “ADR: Lip blister” value was 1 (1). In data set [2] (setting [5]), the “ADR: Muscle twitching” value is on record as 1 (1), the “ADR: Musculoskeletal stiffness” value was 1 (1), the “ADR: Oropharyngeal swelling” value is 1 (1) and the “ADR: Vomiting” value is 1 (1). In data set [3], the “terminal half-life (t1/2)” value is 33 to 39 h and the “time to reach a maximum plasma concentration (Tmax)” value was 4 to 5 h. Moreover, the “induction or inhibition of CYP enzymes” value in the data set with CYP enzymes is “does not induce or inhibit CYP enzymes”.
Regarding `CCc1ccc(CCOc2ccc(CC3SC(=O)NC3=O)cc2)nc1` (stereo not drawn) [Pioglitazone], the Tmax was 3 h in data set [1], 2 h in data set [1] (30 mg) and “about 2 hours” in data set [4]. For the same molecule, the “number of AEs reported” value in data set [2] (all adverse events after each treatment, 35 subjects) stood at 3 AEs. For the same molecule, the “ADR: Amylase increased” value in data set [2] (setting [5]) was 1 (1). The “CYP enzyme induction or inhibition” value in the data set on CYP enzyme is listed as “No clinically significant CYP enzyme induction or inhibition”.
